Converted amounts (≈) assume the structure as drawn.
Legend:
duplex DNA (dA60.dT60) = experiment: UV thermal denaturation of AT rich DNA duplex; assay type: binding; conditions: 10 μM ligand, 1 μM duplex, 10 mM sodium cacodylate, 0.1 mM EDTA, 100 mM NaCl, pH 7.0
[1] = biological target: E. coli DNA topoisomerase I (Escherichia coli, UniProt P06612); experiment: Inhibition assay against E. coli DNA topoisomerase I; assay type: biochemical; conditions: gel titration, 6 nM enzyme
[2] = biological target: human DNA topoisomerase II (Homo sapiens, UniProt P11388); experiment: Inhibition assay against human DNA topoisomerase II; assay type: biochemical; conditions: 50 μM compound
Summary of the method: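 Relaxation of 200 ng supercoiled pBAD-GFPuv by 4 units human topoisomerase II. Compound final 5–50 μM (10 and 50 μM in gel panels). 30 min at 37 °C, stopped by phenol extraction. Run on 1% agarose without chloroquine and ethidium-stained. (−) supercoiled band was quantified as a fraction of all topoisomers.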

[3] = system: prostate cancer cell line DU-145; experiment: Cytotoxicity, sulforhodamine B assay; assay type: cell-based; conditions: DU-145, 48 h treatment, SRB
[4] = Cytotoxicity, sulforhodamine B assay; assay type: cell-based; conditions: human, DU-145 prostate cancer cells
S. aureus 33591 = experiment: MIC by microbroth dilution; assay type: cell-based; conditions: Staphylococcus aureus, 33591, 24 h, read-out: MIC S2
Summary of the method: (§1)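 CLSI microbroth dilution in Mueller-Hinton broth. Log-phase cultures (37 °C, shaking) were pelleted and resuspended in 0.85% saline to OD625 0.1, giving final 5×10^5 CFU/mL. Triplicate wells were incubated 24 h at 37 °C and read at OD625. MIC is given as a range where no sharp growth inflection occurred.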

[5] = biological target: T1, human DNA topoisomerase I (Homo sapiens, UniProt P11387); experiment: Inhibition assay against human DNA topoisomerase I; assay type: biochemical; conditions: 50 μM compound
T1 sequence (P11387 1-765): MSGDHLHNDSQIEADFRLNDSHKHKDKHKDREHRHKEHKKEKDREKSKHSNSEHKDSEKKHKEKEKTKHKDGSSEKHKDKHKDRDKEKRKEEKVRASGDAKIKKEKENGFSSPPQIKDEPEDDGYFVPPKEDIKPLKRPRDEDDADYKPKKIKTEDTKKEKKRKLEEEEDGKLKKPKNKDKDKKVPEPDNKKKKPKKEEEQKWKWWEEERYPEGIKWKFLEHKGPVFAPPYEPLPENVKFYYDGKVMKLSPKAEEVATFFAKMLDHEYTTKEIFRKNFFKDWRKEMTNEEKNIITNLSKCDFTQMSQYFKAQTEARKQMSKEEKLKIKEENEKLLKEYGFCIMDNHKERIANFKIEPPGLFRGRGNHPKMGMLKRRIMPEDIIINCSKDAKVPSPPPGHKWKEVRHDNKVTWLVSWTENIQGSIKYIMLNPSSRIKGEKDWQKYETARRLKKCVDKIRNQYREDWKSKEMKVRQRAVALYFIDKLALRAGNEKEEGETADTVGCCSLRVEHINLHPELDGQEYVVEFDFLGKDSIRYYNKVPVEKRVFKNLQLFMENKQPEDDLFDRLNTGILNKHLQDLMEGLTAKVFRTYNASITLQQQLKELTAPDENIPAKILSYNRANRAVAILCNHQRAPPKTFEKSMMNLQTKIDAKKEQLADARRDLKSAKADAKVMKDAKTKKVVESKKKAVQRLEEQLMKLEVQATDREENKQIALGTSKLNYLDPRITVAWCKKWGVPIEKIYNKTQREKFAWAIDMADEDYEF

E. faecalis 29212 = experiment: MIC by microbroth dilution; assay type: cell-based; conditions: Enterococcus faecalis, 29212, 24 h, read-out: MIC S6
Summary of the method: as §1

E. coli DNA gyrase = E. coli DNA gyrase (Escherichia coli, UniProt P0AES4+P0AES6); experiment: Inhibition assay against E. coli DNA gyrase; assay type: biochemical; conditions: 1 to 50 μM compound
Chain of E. coli DNA gyrase (P0AES4 whole entry, one chain of several): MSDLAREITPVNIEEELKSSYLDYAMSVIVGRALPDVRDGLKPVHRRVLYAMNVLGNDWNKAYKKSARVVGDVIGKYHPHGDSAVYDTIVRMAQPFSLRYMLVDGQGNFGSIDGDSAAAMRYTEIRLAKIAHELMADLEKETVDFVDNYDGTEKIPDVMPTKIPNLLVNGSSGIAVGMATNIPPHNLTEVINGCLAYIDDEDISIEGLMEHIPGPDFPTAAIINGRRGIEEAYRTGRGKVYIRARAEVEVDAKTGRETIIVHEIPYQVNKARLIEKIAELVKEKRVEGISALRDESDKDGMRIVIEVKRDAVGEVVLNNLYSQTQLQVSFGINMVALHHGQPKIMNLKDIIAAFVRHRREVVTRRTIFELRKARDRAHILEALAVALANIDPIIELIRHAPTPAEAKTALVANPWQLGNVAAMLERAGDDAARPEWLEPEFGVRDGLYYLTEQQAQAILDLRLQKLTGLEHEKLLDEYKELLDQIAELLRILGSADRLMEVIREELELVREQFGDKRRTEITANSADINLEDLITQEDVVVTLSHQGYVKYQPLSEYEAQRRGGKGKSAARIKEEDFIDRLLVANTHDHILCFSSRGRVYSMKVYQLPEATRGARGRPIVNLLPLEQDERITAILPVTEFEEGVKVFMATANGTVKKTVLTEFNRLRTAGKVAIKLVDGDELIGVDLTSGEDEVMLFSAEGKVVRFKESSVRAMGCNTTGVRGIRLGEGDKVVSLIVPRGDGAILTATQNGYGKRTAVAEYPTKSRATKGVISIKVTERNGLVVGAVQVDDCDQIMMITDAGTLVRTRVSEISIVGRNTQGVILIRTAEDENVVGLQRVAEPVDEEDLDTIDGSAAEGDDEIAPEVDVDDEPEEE

Chain of human DNA topoisomerase II (P11388 whole entry): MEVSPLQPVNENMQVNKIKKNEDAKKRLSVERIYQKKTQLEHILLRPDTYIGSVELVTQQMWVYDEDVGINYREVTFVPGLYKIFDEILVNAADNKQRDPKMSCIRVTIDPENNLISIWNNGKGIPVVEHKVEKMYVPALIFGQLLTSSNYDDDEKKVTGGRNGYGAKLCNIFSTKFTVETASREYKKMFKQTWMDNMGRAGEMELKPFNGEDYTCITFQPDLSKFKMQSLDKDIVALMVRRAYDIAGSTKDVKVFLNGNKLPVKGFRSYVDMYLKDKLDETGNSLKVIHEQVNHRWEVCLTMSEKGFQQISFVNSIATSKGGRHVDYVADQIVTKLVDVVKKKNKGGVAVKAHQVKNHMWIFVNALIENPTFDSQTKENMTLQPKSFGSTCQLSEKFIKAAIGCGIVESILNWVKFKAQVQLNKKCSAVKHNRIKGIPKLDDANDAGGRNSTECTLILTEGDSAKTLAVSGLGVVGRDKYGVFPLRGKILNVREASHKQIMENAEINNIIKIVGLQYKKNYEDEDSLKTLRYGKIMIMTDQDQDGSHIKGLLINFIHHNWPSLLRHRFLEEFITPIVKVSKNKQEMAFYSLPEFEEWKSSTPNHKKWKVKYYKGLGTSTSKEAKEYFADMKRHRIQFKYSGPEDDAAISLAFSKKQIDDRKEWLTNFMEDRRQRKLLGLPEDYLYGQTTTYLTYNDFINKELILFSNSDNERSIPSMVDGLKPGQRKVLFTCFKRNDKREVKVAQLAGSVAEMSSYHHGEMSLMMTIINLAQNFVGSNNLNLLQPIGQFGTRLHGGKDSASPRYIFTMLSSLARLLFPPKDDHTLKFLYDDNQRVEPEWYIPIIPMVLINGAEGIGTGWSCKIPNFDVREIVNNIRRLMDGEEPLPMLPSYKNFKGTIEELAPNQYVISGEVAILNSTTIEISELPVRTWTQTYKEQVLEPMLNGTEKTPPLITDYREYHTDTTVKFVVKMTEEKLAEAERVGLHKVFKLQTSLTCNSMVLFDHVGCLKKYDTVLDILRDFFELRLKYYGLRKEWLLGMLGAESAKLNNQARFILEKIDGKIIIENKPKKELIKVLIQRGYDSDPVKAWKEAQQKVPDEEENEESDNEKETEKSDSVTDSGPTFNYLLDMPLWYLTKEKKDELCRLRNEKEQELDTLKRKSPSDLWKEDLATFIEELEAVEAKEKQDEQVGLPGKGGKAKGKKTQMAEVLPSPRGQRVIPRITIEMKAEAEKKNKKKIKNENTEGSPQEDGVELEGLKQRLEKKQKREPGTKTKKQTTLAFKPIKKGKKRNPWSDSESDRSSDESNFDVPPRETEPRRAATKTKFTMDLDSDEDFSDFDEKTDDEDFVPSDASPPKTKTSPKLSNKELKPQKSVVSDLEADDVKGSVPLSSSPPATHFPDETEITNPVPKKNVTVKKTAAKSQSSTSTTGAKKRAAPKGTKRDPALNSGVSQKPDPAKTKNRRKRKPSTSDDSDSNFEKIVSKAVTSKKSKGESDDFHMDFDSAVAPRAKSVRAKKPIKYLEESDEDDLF
Chain of E. coli DNA topoisomerase I (P06612 whole entry): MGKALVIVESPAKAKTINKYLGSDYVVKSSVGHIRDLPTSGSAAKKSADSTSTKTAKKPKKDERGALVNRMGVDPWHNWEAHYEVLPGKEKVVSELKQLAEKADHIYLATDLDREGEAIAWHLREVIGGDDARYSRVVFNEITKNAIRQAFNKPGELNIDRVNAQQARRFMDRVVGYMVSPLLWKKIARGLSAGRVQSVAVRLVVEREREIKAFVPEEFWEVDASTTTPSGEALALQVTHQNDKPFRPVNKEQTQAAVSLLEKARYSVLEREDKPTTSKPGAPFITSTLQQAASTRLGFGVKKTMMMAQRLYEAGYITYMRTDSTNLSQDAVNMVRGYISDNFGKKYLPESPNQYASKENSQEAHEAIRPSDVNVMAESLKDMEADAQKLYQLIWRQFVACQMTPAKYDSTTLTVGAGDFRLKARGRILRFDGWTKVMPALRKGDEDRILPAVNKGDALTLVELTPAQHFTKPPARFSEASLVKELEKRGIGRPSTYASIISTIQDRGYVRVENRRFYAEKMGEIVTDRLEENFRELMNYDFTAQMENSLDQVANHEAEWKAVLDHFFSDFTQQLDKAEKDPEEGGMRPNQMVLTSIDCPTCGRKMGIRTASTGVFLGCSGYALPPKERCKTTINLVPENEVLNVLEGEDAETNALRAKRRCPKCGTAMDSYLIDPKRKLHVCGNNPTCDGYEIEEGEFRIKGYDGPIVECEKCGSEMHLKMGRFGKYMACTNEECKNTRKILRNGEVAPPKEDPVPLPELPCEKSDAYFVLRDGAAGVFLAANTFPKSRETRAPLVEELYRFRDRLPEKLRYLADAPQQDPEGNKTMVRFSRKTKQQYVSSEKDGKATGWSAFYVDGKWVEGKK

| Structure (SMILES) | Tm (duplex DNA (dA60.dT60)) | concentration needed to completely inhibit the activities of E. coli DNA topoisomerase I [1] | inhibition of human DNA topoisomerase II activities [2] | MIC (E. faecalis 29212) | other results |
| --- | --- | --- | --- | --- | --- |
| C#CCOc1ccc(-c2nc3ccc(-c4nc5ccc(N6CCN(C)CC6)cc5[nH]4)cc3[nH]2)cc1 [DPA 151, 6-(4-methylpiperazin-1-yl)-2′-(4-(prop-2-ynyloxy)phenyl)-1H,3′H-2,5′-bibenzo[d]imidazole] | 85.4 °C | approximately 5 μM | partially inhibit | – | – |
| C#CCCCCOc1ccc(-c2nc3ccc(-c4nc5ccc(N6CCN(C)CC6)cc5[nH]4)cc3[nH]2)cc1 [DPA 152, 2′-(4-(hex-5-ynyloxy)phenyl)-6-(4-methylpiperazin-1-yl)-1H,3′H-2,5′-bibenzo[d]imidazole] | 83.4 °C | – | – | – | cytotoxicity relative to Hoechst 33242 [3]: nearly twice as toxic as Hoechst 33242 |
| C#CCCCCCCCCCOc1ccc(-c2nc3ccc(-c4nc5ccc(N6CCN(C)CC6)cc5[nH]4)cc3[nH]2)cc1 [DPA 153, 6-(4-methylpiperazin-1-yl)-2′-(4-(undec-10-ynyloxy)phenyl)-1H,3′H-2,5′-bibenzo[d]imidazole] | 70.5 °C | – | – | – | IC50 at 48 h [4]: > 10 µM |
| C#CCOCCCCOc1ccc(-c2nc3ccc(-c4nc5ccc(N6CCN(C)CC6)cc5[nH]4)cc3[nH]2)cc1 [DPA 154, 6-(4-methylpiperazin-1-yl)-2′-(4-(4-(prop-2-ynyloxy)butoxy)phenyl)-1H,3′H-2,5′-bibenzo[d]imidazole] | 85.9 °C | – | – | – | – |
| CN1CCN(c2ccc3[nH]c(-c4ccc5[nH]c(-c6ccc(O)cc6)nc5c4)nc3c2)CC1 [Hoechst 33258] | 87.1 °C | approximately 20 μM | completely inhibit | 16 to 32 µg/mL (≈ 37.7 to 75.4 µM) | MIC (S. aureus 33591): 16 to 32 µg/mL (≈ 37.7 to 75.4 µM); supercoiled DNA template prevented from relaxation by human DNA topoisomerase I [5]: about 70%; inhibition of DNA gyrase's activities (E. coli DNA gyrase): did not inhibit |
| CCOc1ccc(-c2nc3cc(-c4nc5cc(N6CCN(C)CC6)ccc5[nH]4)ccc3[nH]2)cc1 [Hoechst 33342] | 86.6 °C | – | – | 16 to 32 µg/mL (≈ 35.4 to 70.7 µM) | – |
